# Experimental data published in ChEMBL document CHEMBL1140709, “Design, synthesis, and biological evaluation of (E)-styrylbenzylsulfones as novel anticancer agents” (J Med Chem, 2008).
# Activity calls are given as the source filed them. The calls are words filed in the database; no cut-off is given here.
# Legend:
# Daudi = assay: Antitumor activity against human Daudi cells by trypan blue exclusion assay; type: functional, cell-based
# In short: (§1)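 Tumour cells were grown in DMEM or RPMI with 10% fetal bovine serum and 1 unit/mL penicillin-streptomycin. They were seeded in six-well dishes at 1.0 × 10⁵ cells/mL/well, and compound was added 24 h later over a range of concentrations. After 96 h of exposure, viable cells in duplicate wells were counted by trypan blue exclusion.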
# DLD-1 = assay: Antitumor activity against human DLD1 cells by trypan blue exclusion assay; type: functional, cell-based; in short: as §1
# [1] = Antitumor activity against human multidrug-resistant MES-SA/DX5 cells by trypan blue exclusion assay; type: functional, cell-based; in short: as §1
# OVCAR-3 = assay: Antitumor activity against human OVCAR-3 cells by trypan blue exclusion assay; type: functional, cell-based; in short: as §1
# HCT-15 = assay: Antitumor activity against human HCT15 cells by trypan blue exclusion assay; type: functional, cell-based; in short: as §1
# BT-20 [2] = assay: Antitumor activity against human BT20 cells by trypan blue exclusion assay; type: functional, cell-based; in short: as §1
# MOLT-4 = assay: Antitumor activity against human MOLT4 cells by trypan blue exclusion assay; type: functional, cell-based; in short: as §1
# A549 = assay: Antitumor activity against human A549 cells by trypan blue exclusion assay; type: functional, cell-based; in short: as §1
# [3] = Antitumor activity against human RF1 cells by trypan blue exclusion assay; type: functional, cell-based; in short: as §1
# HUVEC = assay: Cell cycle arrest in HUVEC cells by accumulation at G1 phase by FACS analysis; type: functional, cell-based; conditions: Homo sapiens
# In short: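 HUVEC were exposed to 20 nM compound in medium with 10% fetal bovine serum. At 24 h intervals, cells were fixed, stained with propidium iodide and analysed for DNA content by flow cytometry.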
# BT-20 [4] = assay: Antitumor activity against ER-negative human BT20 xenografted athymic NCR-nu/nu mouse at 25 mg/kg, ip for every 4 days after 22 days; conditions: route intraperitoneal
# [5] = Antitumor activity against human Namalwa cells by trypan blue exclusion assay; type: functional, cell-based; conditions: NAMALVA; in short: as §1
# [6] = Antitumor activity against human H187 cells by trypan blue exclusion assay; type: functional, cell-based; conditions: NCI-H187; in short: as §1
# SK-MEL-28 = assay: Antitumor activity against human SK-MEL-28 cells by trypan blue exclusion assay; type: functional, cell-based; in short: as §1
# AGS = assay: Antitumor activity against human AGS cells by trypan blue exclusion assay; type: functional, cell-based; in short: as §1
# Raji = assay: Antitumor activity against human Raji cells by trypan blue exclusion assay; type: functional, cell-based; in short: as §1
# [7] = Antitumor activity against human MES-SA cells by trypan blue exclusion assay; type: functional, cell-based; in short: as §1
# MCF7 = assay: Antitumor activity against ER-positive human MCF7 cells by trypan blue exclusion assay; type: functional, cell-based; in short: as §1
# BT-20 [8] = assay: Antitumor activity against human BT20 xenografted athymic NCR-nu/nu mouse at 50 mg/kg, ip after 22 days
# [9] = Antitumor activity against human U87 cells by trypan blue exclusion assay; type: functional, cell-based, U-87MG ATCC; conditions: U-87 MG; in short: as §1
# DU-145 [10] = assay: Antitumor activity against AR-negative human DU145 cells by trypan blue exclusion assay; type: functional, cell-based; in short: as §1
# CCRF-CEM [11] = assay: (§2) Antitumor activity against human CEM cells by trypan blue exclusion assay; type: functional, cell-based; in short: as §1
# BT-20 [12] = assay: Antitumor activity against ER-negative human BT20 xenografted athymic NCR-nu/nu mouse at 50 mg/kg, ip every 2 days after 22 days; conditions: route intraperitoneal
# COLO 205 = assay: Antitumor activity against human COLO205 cells by trypan blue exclusion assay; type: functional, cell-based; in short: as §1
# CEM/C2 = assay: Antitumor activity against human multidrug-resistant CEM/C2 cells by trypan blue exclusion assay; type: functional, cell-based; in short: as §1
# [13] = Antitumor activity against human RF48 cells by trypan blue exclusion assay; type: functional, cell-based; in short: as §1
# T47D = assay: Antitumor activity against ER-positive human T47D cells by trypan blue exclusion assay; type: functional, cell-based; in short: as §1
# [14] = Antitumor activity against human H157 cells by trypan blue exclusion assay; type: functional, cell-based; conditions: NCI-H157; in short: as §1
# MIA PaCa-2 [15] = assay: Antitumor activity against human MiaPaCa2 cells by trypan blue exclusion assay; type: functional, cell-based; in short: as §1
# CCRF-CEM [16] = assay: as §2; type: functional, cell-based; in short: as §1; remark: listed apart in the source
# PC-3 = assay: Antitumor activity against […] human PC3 cells by trypan blue exclusion assay; type: functional, cell-based; in short: as §1
# [17] = Antitumor activity against human N417 cells by trypan blue exclusion assay; type: functional, cell-based; in short: as §1
# SK-OV-3 = assay: Antitumor activity against human SKOV3 cells by trypan blue exclusion assay; type: functional, cell-based; in short: as §1
# MIA PaCa-2 [18] = assay: Growth inhibition of human MiaPaCa2 cells after 3 weeks by soft agar colony formation assay; type: functional, cell-based
# In short: (§3)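 Noble agar: 0.8% bottom layer; cells (1.0 × 10⁵ for MIA-PaCa-2) in medium with compound at various concentrations, mixed into 0.4% top agar. Each concentration in triplicate; 3 weeks at 37 °C, 5% CO₂. Stained with 0.05% nitroblue tetrazolium for 48 h and colonies photographed.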
# SW480 = assay: Antitumor activity against human SW480 cells by trypan blue exclusion assay; type: functional, cell-based; in short: as §1
# 2008 = assay: Antitumor activity against human 2008 cells by trypan blue exclusion assay; type: functional, cell-based; in short: as §1
# [19] = Antitumor activity against human multidrug-resistant 2008/17/4 cells by trypan blue exclusion assay; type: functional; in short: as §1
# K562 = assay: Antitumor activity against human K562 cells by trypan blue exclusion assay; type: functional, cell-based; in short: as §1
# HCT-116 = assay: Antitumor activity against human HCT116 cells by trypan blue exclusion assay; type: functional, cell-based; in short: as §1
# BT-20 [20] = assay: Growth inhibition of human BT20 after 3 weeks by soft agar colony formation assay; type: functional, cell-based; in short: as §3
# DU-145 [21] = assay: Growth inhibition of human DU145 after 3 weeks by soft agar colony formation assay; type: functional, cell-based; in short: as §3
# Rattus norvegicus [22] = assay: Hematotoxicity in rat at 100 mg/kg, iv; type: organism-based; parameters: dose 100 mg/kg, route intravenous; conditions: in vivo
# In short: (§4)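 Rats were given the water-soluble phosphate form iv in single-dose and repeat-dose (28 daily injections) toxicology studies, with biochemical and cellular analysis.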
# Mus musculus [23] = assay: Neurotoxicity in CD1 mouse at 100 mg/kg, iv; type: toxicity, organism-based; parameters: dose 100 mg/kg, route intravenous; conditions: in vivo
# Mus musculus [24] = assay: Hematotoxicity in CD1 mouse at 100 mg/kg, iv; type: organism-based; parameters: dose 100 mg/kg, route intravenous; conditions: in vivo
# In short: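 CD-1 mice received 200 µL iv of PBS or drug (10 mg/mL; 100 mg/kg). Bone marrow was taken from femur and tibia 12, 24 or 48 h later. Cells were cultured in duplicate in methylcellulose with stem cell factor 50 ng/mL, IL-3 10 ng/mL, IL-6 10 ng/mL, transferrin 200 µg/mL and erythropoietin 3 units/mL. Total, myeloid and lymphoid colony-forming units were counted after 1 week.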
# Rattus norvegicus [25] = assay: Effect on liver damage in rat at 100 mg/kg, iv; type: ADME, organism-based; parameters: dose 100 mg/kg, route intravenous; conditions: in vivo; in short: as §4
# Rattus norvegicus [26] = assay: Neurotoxicity in rat at 100 mg/kg, iv; type: toxicity, organism-based; parameters: dose 100 mg/kg, route intravenous; conditions: in vivo; in short: as §4
# Mus musculus [27] = assay: Effect on liver damage in CD1 mouse at 100 mg/kg, iv; type: ADME, organism-based; parameters: dose 100 mg/kg, route intravenous; conditions: in vivo
IC50 (Daudi) [nM],IC50 (DLD-1) [nM],IC50 (OVCAR-3) [nM],IC50 (HCT-15) [nM],IC50 (BT-20 [2]) [nM],IC50 (MOLT-4) [nM],IC50 (A549) [nM],IC50 (SK-MEL-28) [nM],IC50 (AGS) [nM],IC50 (Raji) [nM],IC50 (MCF7) [nM],IC50 (DU-145 [10]) [nM],SMILES,IC50 [1] [nM],IC50 [3] [nM],Activity (HUVEC),IC50 [5] [nM],IC50 [6] [nM],IC50 [7] [nM],Activity (BT-20 [8]),IC50 [14] [nM],further results
8,40,8,20,20,9,20,40,20,9,3,25,COc1ccc(CS(=O)(=O)/C=C/c2c(OC)cc(OC)cc2OC)cc1,10,8,Active,15,15,10,Active,30,Activity (BT-20 [4]): 74 mm3; IC50 [9]: 40 nM; IC50 (CCRF-CEM [11]): 30 nM; Activity (BT-20 [12]): 67.5 mm3; IC50 (COLO 205): 15 nM; IC50 (CEM/C2): 10 nM; IC50 [13]: 10 nM; IC50 (T47D): 25 nM; IC50 (MIA PaCa-2 [15]): 8 nM; IC50 (CCRF-CEM [16]): 30 nM; IC50 (PC-3): 30 nM; IC50 [17]: 8 nM
7,3,6,8,10,5,10,7,7,4,4,3,COc1cc(OC)c(/C=C/S(=O)(=O)Cc2ccc(OC)c(O)c2)c(OC)c1,5,6,Active,6,7,6,,4,IC50 (SK-OV-3): 6 nM; Activity (MIA PaCa-2 [18]): Dose-dependent effect; IC50 (SW480): 7 nM; IC50 2008: 5 nM; IC50 [19]: 4 nM; IC50 (K562): 4 nM; IC50 [9]: 7 nM; IC50 (HCT-116): 9 nM; IC50 (CCRF-CEM [11]): 9 nM; IC50 (COLO 205): 9 nM; Activity (BT-20 [20]): Dose-dependent effect; IC50 (CEM/C2): 10 nM; IC50 [13]: 5 nM; IC50 (T47D): 6 nM; IC50 (MIA PaCa-2 [15]): 4 nM; IC50 (CCRF-CEM [16]): 10 nM; IC50 (PC-3): 8 nM; Activity (DU-145 [21]): Dose-dependent effect; IC50 [17]: 5 nM

SMILES,IC50 (Daudi) [nM],IC50 (DLD-1) [nM],IC50 (OVCAR-3) [nM],IC50 (HCT-15) [nM],IC50 (BT-20 [2]) [nM],IC50 (MOLT-4) [nM],IC50 (A549) [nM],IC50 (SK-MEL-28) [nM],IC50 (AGS) [nM],IC50 (Raji) [nM],IC50 (MCF7) [nM],IC50 (DU-145 [10]) [nM],IC50 [1] [nM],IC50 [3] [nM],Activity (HUVEC),IC50 [5] [nM],IC50 [6] [nM],IC50 [7] [nM],Activity (BT-20 [8]),IC50 [14] [nM],further results
COc1cc(OC)c(/C=C/S(=O)(=O)Cc2ccc(OC)c(OP(=O)([O-])O)c2)c(OC)c1.[Na+],,7,,,5,,,,,,,2.5,,,,,,,Active,7,Activity (Rattus norvegicus [22]): Non-toxic; Activity (Mus musculus [23]): Non-toxic; Activity (MIA PaCa-2 [18]): Dose-dependent effect; Activity (Mus musculus [24]): Non-toxic; Activity (Rattus norvegicus [25]): Non-toxic; Activity (BT-20 [20]): Dose-dependent effect; Activity (Rattus norvegicus [26]): Non-toxic; Activity (Mus musculus [27]): Non-toxic; Activity (DU-145 [21]): Dose-dependent effect
